Measurements published in PubChem BioAssay AID1453 (NMMLSC, 2008).
This is one part of the list. Values without a mark were called inactive.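 How the source made its calls: active means inhibition above 50%; inactive means the rest.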

Molecular target: Broad substrate specificity ATP-binding cassette transporter ABCG2 (Homo sapiens) (UniProt Q9UNQ0)
Experiment: blockers of JC-1 export by ABCG2 – single point, IgMXP3 cells, ABCB1 counter-screen paired, confirmation (AID 1453);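 further: 0% = DMSO wells and 100% = nicardipine pump inhibitor wells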
Conditions: JC-1 efflux, flow cytometry, at 6.6 µM, hits give high values
Summary of the method: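 Material – drug-resistant IgMXP3 cells expressing human ABCG2 · Reagent – JC-1 substrate · Dosing – single test compound dose, 6.6 µM final · Incubation – 10 min exposure at 25 °C · Signal – high-throughput flow cytometry, JC-1 green median fluorescence, 530 ± 20 nm · Read-out – percent pump inhibition versus DMSO and nicardipine · Controls – nicardipine high, DMSO low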

Chain of Broad substrate specificity ATP-binding cassette transporter ABCG2 (Homo sapiens) (Q9UNQ0 whole entry, looked up): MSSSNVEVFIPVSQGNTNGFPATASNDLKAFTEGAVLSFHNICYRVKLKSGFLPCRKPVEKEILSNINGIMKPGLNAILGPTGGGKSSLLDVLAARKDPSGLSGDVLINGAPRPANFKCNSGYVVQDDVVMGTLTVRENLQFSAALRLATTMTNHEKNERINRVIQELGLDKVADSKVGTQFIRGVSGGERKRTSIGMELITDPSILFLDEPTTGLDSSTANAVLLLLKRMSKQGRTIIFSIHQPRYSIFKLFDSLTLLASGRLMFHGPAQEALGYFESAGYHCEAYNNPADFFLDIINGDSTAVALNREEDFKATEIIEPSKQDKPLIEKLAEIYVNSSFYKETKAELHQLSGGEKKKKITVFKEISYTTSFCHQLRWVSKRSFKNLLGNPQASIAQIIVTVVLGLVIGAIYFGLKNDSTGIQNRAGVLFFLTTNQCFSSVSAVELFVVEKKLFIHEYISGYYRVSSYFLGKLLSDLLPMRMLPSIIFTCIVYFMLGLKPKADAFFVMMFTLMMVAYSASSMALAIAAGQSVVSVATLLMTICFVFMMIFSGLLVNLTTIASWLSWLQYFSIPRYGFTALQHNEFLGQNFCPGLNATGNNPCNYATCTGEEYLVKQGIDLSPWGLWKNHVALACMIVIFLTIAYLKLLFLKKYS

COC(=O)COc1cc(C)cc2oc(=O)c3c(c12)CCCC3
inhibition: 22.6%
